These results are taken from PMC6349498 (Drug testing and analysis, 2018).

A short description of data set [1]: OT stability in human serum. The following applies: added to human serum; 4°C or room temperature (23°C); up to 24 hours; LCMS. In kind it is in vitro ADME. A digest of the protocol: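 OT and OT-d5 were added to human serum and held at room temperature (~23°C) or 4°C for 24 h. Levels were compared with pre-incubation values. Serum (500 µL) was spiked with OT-d5, acidified with 4% phosphoric acid, then C18 SPE-purified. Quantitation was by HRAM orbitrap LCMS in positive heated ESI targeted SIM mode.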

The conditions of data set [2]: plasma from men and non-pregnant women; 60 minute incubation at 37°C; cited from earlier work.
The format of data set [3] is in vivo, human. A digest of the protocol:
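Healthy male and post-menopausal female volunteers self-dosed intranasally. Male: 100 IU (10 IU/puff, 5 puffs per nostril, alternating), then 20 IU (1 puff per nostril) after one-week washout. Female: 100 IU (50 IU/puff) compounded metered spray. Serum (male), urine and saliva were sampled baseline to 120–240 min and frozen at −80°C. Samples were C18 SPE-extracted with OT-d5 internal standard and analysed by orbitrap targeted SIM (m/z 562.25503); urine was creatinine-adjusted.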

A short description of data set [4]: OT stability in human urine. The format is in vitro ADME. The conditions noted are these: human urine spiked 9.9-385 ng/mL; 10°C; up to 5 days; LCMS.
Data set [5] is described as follows: OT stability in water. The format is physicochemical. The following applies: spiked 9.9, 24.8, 154 and 385 ng/mL in water; 10°C; up to 5 days; LCMS. Summed up: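 Water was spiked with OT and OT-d5 at final 9.9, 24.8, 154 and 385 ng/mL and held at 10°C for variable times, matching the urine spikes. OT and OT-d5 levels were quantitated by HRAM orbitrap LCMS (positive heated ESI, targeted SIM). Means and standard deviation were reported.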

Setting [6] is: healthy volunteer, n=1, 100 IU intranasal (OxyLuv), saliva.
Setting [7] is: male, human, serum, inhaled or intranasal, 100 IU.

Like-named read-outs stand apart in the source and are kept apart here.

A word on the Cmax: it is the highest concentration seen after dosing. As usually defined, the Tmax is the time at which the peak concentration occurs. Consider `CC[C@H](C)[C@@H]1NC(=O)[C@H](Cc2ccc(O)cc2)NC(=O)[C@@H](N)CSSC[C@@H](C(=O)N2CCC[C@H]2C(=O)N[C@@H](CC(C)C)C(=O)NCC(N)=O)NC(=O)[C@H](CC(N)=O)NC(=O)[C@H](CCC(N)=O)NC1=O` [OT, Oxytocin], for which the “change in level compared to pre-incubation level” value in data set [1] was less than 15%. In addition, the “OT degradation in plasma” value in data set [2] is “little or no OT degradation”. For the same compound, in data set [3] (2 volunteers, 20 IU or 100 IU intranasal, serum, urine, saliva, summary), the “time after the peak at which levels decreased to below detection limits” value is 1 to 2 h. Also, the “time of peak levels in serum, urine and saliva after each dose” value in data set [3] (2 volunteers, 20 IU or 100 IU intranasal, summary over matrices) was in the range of 15 to 30 min. In addition, the “time of elimination of saliva OT to levels below LLOD” value in data set [3] (after intranasal OT, saliva, LLOD 10 pg/mL) fell in the range of 2 to 3 h. For the same compound, in data set [3] (healthy volunteer, n=1, 20 IU intranasal (OxyLuv), saliva), the “time of peak saliva OT level” value stood at 15 min. Moreover, in data set [3] (setting [6]), the “peak saliva OT level” value is given as 392,000 pg/mL and the “time of peak saliva OT level” value is 15 min. Further, the “time of decrease of serum OT to baseline” value in data set [3] (healthy volunteer, n=1, 100 IU intranasal (OxyLuv), serum) was no more than 60 min. In addition, the “time of peak urine OT excretion” value in data set [3] (healthy volunteer, n=1, 100 IU intranasal (OxyLuv), urine) was found to be 30 min. Further, in data set [3] (setting [7]), the concentration peaked (Cmax) at 0.08 ng/mL and the Tmax was 15 min. For the same compound, the “stability in urine after the initial drop” value in data set [4] is “stayed at those low levels”. Also, in data set [5], the stability in water entry is “remained stable”.
In the case of OT-leucyl-d3-glycinamide-d2 [OT-d5], the “change in level compared to pre-incubation level” value in data set [1] was less than 15%. The “stability in urine after the initial drop” value in data set [4] is “stayed at those low levels”. The stability in water entry in data set [5] is reported as “remained stable”.
